Laboratory results from the EternaBench riboswitch data.

Tested on: MS2 coat protein
Experiment: apparent Kd, MS2 coat protein; higher = weaker binding; RNA-MaP array; FMN 200 µM where present
How it was run: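 Designs were transcribed by stalled E. coli RNA polymerase on Illumina sequencing-chip clusters. They were titrated with SNAP-549-labelled MS2 coat protein from 0.7 or 1.5 nM, doubling to 3 µM, in 100 mM Tris-HCl pH 7.5, 80 mM KCl, 4 mM MgCl2, BSA, DTT, yeast tRNA and Tween-20, without and then with constant ligand. The apparent Kd is the median of filtered per-cluster fits after normalisation of green signal to red-channel RNA signal and control-cluster median Fmax.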

[1] = designed as: ON switch for flavin mononucleotide, no ligand
[2] = ligand present: flavin mononucleotide, designed as: ON switch for flavin mononucleotide
[3] = designed as: OFF switch for flavin mononucleotide, no ligand
[4] = ligand present: flavin mononucleotide, designed as: OFF switch for flavin mononucleotide

Sequence | apparent Kd [1] [nM] | apparent Kd [2] [nM] | apparent Kd [3] [nM] | apparent Kd [4] [nM]
AAAACAUGAGGAUCACCCAUGUAAAGAUCAGUUAAUAGAGGUGAGGAUAUACGAACUUAAAGGUAGUAGAAGGCACUGGGUACA | 35.9 | 30 |  | 
UAAAAGCGAGGAUAUACAUGAGGAUCACCCAUGUGAAAGAAAAAUAAAAAAAAAAAAAGUAGAAGGCGCUAAAA |  |  | 62.1 | 58.4
CGGAUGUGAGGAUAUACAUGAGGAUCACCCAUGUGUGCCAGCUAGAUGACUGGCACUUGUAGAAGGCACGUCUG |  |  | 11.3 | 21.7
ACUCGGAGCUGGCGACAGAAGACAUGAGGAUCACCCAUGUAGAGAAGGAGCCCUGGGACCGGUGGCUAGGAUAUUUACAUCGGU |  |  | 6.9 | 12.3
GAAUUAUUGAUCCAAUUUUACAACAUGAGGAUCACCCAUGUGCAGGAUAUCGUGUGUUUUAUAUUCGAGAAGGGCAAGAACUUU |  |  | 141 | 300
ACUAAACGAGGAUAUACUGACAGGCCUCAGGCAUACAUCAAACAUGAGGAUCACCCAUGUAGAAGGCGUAAACU |  |  | 32.8 | 32.8
ACAUGCAUAGCGAUAUGAUCGAGAGAUCAUGUCGAAAAUUUUAGAAGGACAUGAGGAUCACCCAUGUAGGAUAUGGGAGCAUGA | 62.6 | 16.3 |  | 
GGCGGUAAUGAGAAGGGUCACAUGAGGAUCACCCAUGUGCUCUUCGCCGUGACAGGAUAUCAUUGCCGUCAGGUUAGAUUUUUG |  |  | 7.99 | 25.4
AUAAUUUUAUAUAUCAUUUUAAUCAGAAGGCAUAACAUGAGGAUCACCCAUGUAAAUUAUUGUUAUGAGGAUAUGAUUUGGUUA |  |  | 20.3 | 72.2
AGCUAGUCAGGAUAUACGUACAUGUCAUUAGACGUGAAGGGACAUGAGGAUCACCCAUGUAGAAGGGACUAGCU |  |  | 37.6 | 139
AAUAGUGGAGGAUAUACAUGAGGAUCACCCAUGUAGAAAGGAAGUGUAUAUAUGGCGUGUAGAAGGCCAAAUAA |  |  | 36.4 | 34.1
UGUCGGAGCAGAGGAUAUUACAUGAGGAUCACCCAUGUAUGAACCAAUAGCUGGAAACAGCAAUGUAAGAAGGCUGCUCCGGCA |  |  | 11.8 | 186
AAGGUGAGUCAAGGAUAUCCGGGCUGAAUGCCAGGAGAAGGUGACAUGAGGAUCACCCAUGUCUCUCCGAGCAUGGUAUUCUCA |  |  | 148 | 138
CUCUUCUCUGAGGAUAUUUUAUGUGUGGACGUGAAAGAAGGCAGUACAUGAGGAUCACCCAUGUGUCCCUCUGU |  |  | 126 | 216
AUUACAUGAGGAUCACCCAUGUACAGCACGUUUCAAUACAGUGAGGAUAUACGAAAUGUAGGAACGUAGAAGGCACUGGGUGCA | 265 | 68.1 |  | 
AAGCGCGUAGGAUAUACAUGAGGAUCACCCAUGUGAGGAGGGAGUUGGAGGUGUGGAAGUAGAAGGACGGAGUG |  |  | 48.1 | 37.6
GUAGCAUACGGAGGAUAUCCAUACCGGAAACGGACAUGAGGAUCACCCAUGUGGCGAAAGCCUUGGGAGAAGGCCGUAUGCUAC | 4.63 | 3.67 |  | 
AGGAGGUUAGGAUAUGCUGCUCGUCACUUGCGUGAUGAGUAGCAGAAGGGACAUGAGGAUCACCCAUGUAAAAA |  |  | 48.5 | 28.1

Sequence | apparent Kd [1] [nM] | apparent Kd [2] [nM] | apparent Kd [3] [nM] | apparent Kd [4] [nM]
UGUGUGUGGGCAGGAUAUGCAUGAAUAUAUAUGAUGUAGUGUGAUGUAACAUGAGGAUCACCCAUGUAGAAGGGCCGGUGUAUG |  |  | 145 | 234
AUCAGCUUGUCAGGAUAUACGUCACUGCGUCAGCAGUGUGGUAAGAUCACAUGAGGAUCACCCAUGUAGAAGGGACGAGCUGAU |  |  | 12.9 | 321
AAUCCACAUGAGGAUCACCCAUGUCAGGAAAUGACAGGAUAUAGCGAAAAAAAAAAAAAGCUAGAAGGGUCUAAUU | 175 | 67.5 |  | 
AAAGACAGACAUGAGGAUCACCCAUGUUAUGAAGAUACUGGGAGAAGGGCGAUUGCAAAGCAAUCGCAGGAUAUUCGUAUUGUC | 92.2 | 15.6 |  | 
AAUAUUUUUUGAGGAUAUUCAUACACUGUAUACGGAGAAGGCAAACAAUCAUGAGGACAUGAGGAUCACCCAUGUUGUGACCAU | 20.1 | 12.8 |  | 
UAGUGAUUGCAAGGAUAUGCUUAUGUUUAAUUUUUUUUAAUAUCUAACAUGAGGAUCACCCAUGUGCAGAAGGUGCUUGAUUUG | 66.1 | 58.7 |  | 
GCAACGCCUGACAUGAGGAUCACCCAUGUUAGAUUGUUAUGUCAGGAUAUUGUCUCGAAACGAGAUGAGAAGGGAUAUGUUGCU | 997 | 61.2 |  | 
GUAGAGUCAGGAUAUACGAGAUCGAAAGAUCGGCGGUCUGUACAUGAGGAUCACCCAUGUAGAAGGGACUCUAC |  |  | 16.4 | 94.4
AUAUAUACAAAGUUACAUGAGGAUCACCCAUGUUUAUUGGGAAGAAGGGUAACAUUAUUAGAUGUAUAGGAUAUUUCACGAUUG | 513 | 320 |  | 
GUCAGCUCGUGAGGAUAUACAACAUUGCUUCGGCAGUGUAUUAAGAUCACAUGAGGAUCACCCAUGUAGAAGGCACGAGCUGAU |  |  | 14.1 | 243
AAACCGUGUGGAGGAUAUGCAGUUGAGGUGAGGCGGCAGCUCUAUACGACAGCAGAAGGCCACAUGAGGAUCACCCAUGUAGGU |  |  | 107 | 326
UAUAUACAUGAGGAUCACCCAUGUAAGGAUAUGCAUUAUUAUUAUUAUUAUUAUUAUAGCAGAAGGUACAAUAU |  |  | 32.1 | 31.3
CGCCGACAUGAGGAUCACCCAUGUCACAACUGGUCAGGAUAUGGUAUGAUUUGGCUAUUGCCAGAAGGGACCUCAG | 50.5 | 21 |  | 
AUCAGCUCGCCAGGAUAUACGUCACUGCGUCAGCAGUGUGGUAAGAUCACAUGAGGAUCACCCAUGUAGAAGGGACGAGCUGAU |  |  | 10.3 | 69.2
ACAUUCUUUCGAGGAUAUCGGUGAUUAAUUUUACGAGAAGGCGAUUUAAGAUAUAAUAUUUUAGACAUGAGGAUCACCCAUGUA | 26.1 | 24.1 |  | 
ACACUACAUGAGGAUCACCCAUGUCAGGAUAUCGAUAUCACAACUCAUCAACCUCACUCGAGAAGGGACACAUA |  |  | 24 | 23.8
CCGGAAACGGGUAGCUGACAUGAGGAUCACCCAUGUGUAUCACAGGAUAUGGAUCCUAAUUGGAUCCAGAAGGGUGUCAGCUAC | 1130 | 105 |  | 
ACAUGAGGAUCACCCAUGUAUUCAUAGGAUAUACUACAUGAGUUUCAUUCAUGUAAACUUGUAUUGUAGAAGGAUGUUACAUGU |  |  | 16.4 | 19.2
